Laboratory results published in publication PMC7115577 (Peptides, 2005).

Experiments:
Type in all cases: cell-based
[1] = system: human polymorphonuclear leukocytes (PMN); assay: Chemotaxis assay
[2] = system: isolated guinea pig ileum (GPI); assay: Potentiation of the BK-induced contraction of GPI; settings: analogue alone, cumulative GPI contraction curves
Summary of the method: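 Guinea pig ileum strips (1.5 cm) suspended in Tyrode solution at 37 °C; isotonic contractions recorded under 500 mg resting tension. Concentration–response curves were built for the agonist, and pD2 was derived from them.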

guinea pig ileum = settings: calyculin 100 nM, BK 20 nM, BPP9α 20 nM
Summary of the method: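 Ileum segments (1.5 cm) in Tyrode at 37 °C, isotonic recording under 500 mg resting tension. The phosphatase inhibitor was added either at the peak of the BK contraction, before the potentiating peptide, or 1 min before the combined BK/peptide challenge, with washes between. Traces are from four to six separate experiments.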

## C[C@H](N[C@@H](CCc1ccccc1)C(=O)O)C(=O)N1[C@H](C(=O)O)C[C@@H]2CCC[C@@H]21 [ramiprilat]
[1]
  effect on migratory activity of the nonpeptide agonist FR190997: could not be accelerated
[1]; BK 10^−7 M, ramiprilat 10 nM
  migration index (MI) of BK in the presence of inhibitor: 1.69 ± 0.26

## DArg-Arg-Pro-Hyp-Gly-Thi-Ser-Pro-ɛAbu(ßPh)-Arg
[2]
  pD2-value of enzymatically more stable BK analogue: 6.65 ± 0.14

## CC(C)C[C@H](NP(=O)(O)O[C@@H]1O[C@@H](C)[C@H](O)[C@@H](O)[C@H]1O)C(=O)N[C@@H](Cc1c[nH]c2ccccc12)C(=O)O [phosphoramidon]
[1]; BK 10^−8 M, phosphoramidon 10^−7 M, 5 min preincubation
  migration index (MI) of BK in the presence of inhibitor: 1.19 ± 0.03

## calyculin
Guinea pig ileum
  influence on the potentiation of the BK-induced contraction: no influence
